According to ChEMBL document CHEMBL1122039, “Design of more potent and selective antagonists of the antidiuretic responses to arginine-vasopressin devoid of antidiuretic agonism” (J Med Chem, 1982):
Numbered stars: 1 amine (or outer) side, 2 acyl side, 3 side chain; on linkers, the order of the positions; unused ones are H or OH. Bridge positions count the residues as written; N and C are the ends. Peptide text beside a SMILES is read from it. X1 = O=C(CC1(S[*:2])CCCCC1)[*:1]

Columns and labels:
[1] = ED ratio (anti-vasopressor ED/antiantidiuretic ED) of the compound; assay type: functional, Urine
[2] = Selectivity ratio for anti-vasopressor potency to antidiuretic potency; assay type: functional, Urine
[3] = species on record: Rattus norvegicus; test: In vitro anti-oxytocic activity in rat uterus (no Mg2+); assay type: functional; conditions: read-out: pA2 (converted)
[4] = Selectivity ratio for antioxyticic potency to antidiuretic potency; assay type: functional, Urine
[5] = species on record: Rattus norvegicus; test: Effective dose required for anti-oxytocic activity in rat uterus; assay type: functional
[6] = test system: Rattus norvegicus; test: In vivo anti-oxytocic activity in rat uterus; assay type: functional, organism-based; conditions: read-out: pA2 (converted)
[7] = ED ratio (anti-oxytocic ED/antiantidiuretic ED) of the compound; assay type: functional, Urine
[8] = species on record: Rattus norvegicus; test: Antiantidiuretic activity in rats.; assay type: functional, organism-based; conditions: Urine, read-out: pA2 (converted)
How it was run: (§1)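 Antidiuretic assay in rats under ethanol anesthesia. Antagonist given at two doses, a high and a low one. The USP posterior pituitary standard was injected 20 min later, or 10 min later for non-agonist analogues.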

[9] = species on record: Rattus norvegicus; test: In vitro anti-oxytocic activity in rat uterus (0.5 mM Mg2+); assay type: functional; conditions: read-out: pA2 (converted)
[10] = species on record: Rattus norvegicus; test: Antivasopressor activity in rats.; assay type: functional, organism-based; conditions: read-out: pA2 (converted)
How it was run: (§2)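 Intravenous vasopressor assay in phenoxybenzamine-treated rats under urethane anesthesia, with the USP posterior pituitary standard as agonist. Antagonist given at a high and a low dose.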

[11] = species on record: Rattus norvegicus; test: Effective dose required for antiantidiuretic activity in rats.; assay type: functional, Urine; how it was run: as §1
[12] = species on record: Rattus norvegicus; test: Effective dose required for anti-vasopressor activity in phenoxybenzamine-treated rats under urethane anesthesia; assay type: functional; how it was run: as §2

SMILES: CC(C)[C@@H]1NC(=O)[C@H](Cc2ccccc2)NC(=O)[C@@H](Cc2ccc(O)cc2)NC(=O)CC2(CCCCC2)SSC[C@@H](C(=O)N2CCC[C@H]2C(=O)N[C@@H](CCCN=C(N)N)C(=O)NCC(N)=O)NC(=O)[C@H](CC(N)=O)NC1=O
- ED ratio [1]: 0.13
- Selectivity [2]: 1
- Kb [3]: 7.76 nM
- Selectivity [4]: 1
- Effective dose [5]: 6.9 nM/kg
- Kb [6]: 97.7 nM
- ED ratio [7]: 3.1
- Kb [8]: 30.9 nM
- Kb [9]: 16.6 nM
- Kb [10]: 3.89 nM

SMILES: CC[C@@H](C)[C@H]1NC(=O)CC2(CCCCC2)SSC[C@@H](C(=O)N2CCC[C@H]2C(=O)N[C@@H](CCCN=C(N)N)C(=O)NCC(N)=O)NC(=O)[C@H](CC(N)=O)NC(=O)[C@H](C(C)C)NC(=O)[C@H](Cc2ccccc2)NC1=O
- Kb [3]: 10.5 nM
- Effective dose [11]: 0.7 nM/kg
- Effective dose [5]: 44 nM/kg
- Kb [6]: 617 nM
- Kb [8]: 10.5 nM
- Kb [10]: 115 nM
- Effective dose [12]: 8.2 nM/kg

SMILES: CC(C)[C@@H]1NC(=O)[C@H](Cc2ccccc2)NC(=O)[C@@H](Cc2ccccc2)NC(=O)CC2(CCCCC2)SSC[C@@H](C(=O)N2CCC[C@H]2C(=O)N[C@@H](CCCN=C(N)N)C(=O)NCC(N)=O)NC(=O)[C@H](CC(N)=O)NC1=O
- Effective dose [11]: 0.67 nM/kg
- Effective dose [5]: 8.9 nM/kg
- Kb [6]: 120 nM
- Kb [8]: 8.51 nM
- Kb [10]: 8.71 nM
- Effective dose [12]: 0.58 nM/kg

SMILES: CC(C)[C@@H]1NC(=O)[C@H](Cc2ccccc2)NC(=O)[C@@H](Cc2ccc(O)cc2)NC(=O)CC2(CCCCC2)SSC[C@@H](C(=O)N2CCC[C@H]2C(=O)N[C@H](CCCN=C(N)N)C(=O)NCC(N)=O)NC(=O)[C@H](CC(N)=O)NC1=O
- Kb [3]: 10.2 nM
- Effective dose [11]: 6.3 nM/kg
- Effective dose [5]: 8.1 nM/kg
- Kb [6]: 117 nM
- Kb [8]: 93.3 nM
- Kb [9]: 16.6 nM
- Kb [10]: 8.91 nM
- Effective dose [12]: 0.6 nM/kg

SMILES: CC(C)[C@@H]1NC(=O)[C@H](Cc2ccccc2)NC(=O)[C@@H](CCCN=C(N)N)NC(=O)CC2(CCCCC2)SSC[C@@H](C(=O)N2CCC[C@H]2C(=O)N[C@@H](CCCN=C(N)N)C(=O)NCC(N)=O)NC(=O)[C@H](CC(N)=O)NC1=O
- Kb [3]: > 10000 nM
- Effective dose [11]: >90 nM/kg
- Kb [8]: > 1260 nM
- Kb [10]: 3980 nM
- Effective dose [12]: ~260 nM/kg

SMILES: CC(C)[C@@H]1NC(=O)[C@H](Cc2ccccc2)NC(=O)[C@@H](C)NC(=O)CC2(CCCCC2)SSC[C@@H](C(=O)N2CCC[C@H]2C(=O)N[C@@H](CCCN=C(N)N)C(=O)NCC(N)=O)NC(=O)[C@H](CC(N)=O)NC1=O
- Kb [3]: 692 nM
- Kb [9]: 9770 nM
- Kb [10]: 1620 nM
- Effective dose [12]: 177 nM/kg

SMILES: CC(C)[C@@H]1NC(=O)[C@H](Cc2ccccc2)NC(=O)[C@@H](C(C)C)NC(=O)CC2(CCCCC2)SSC[C@@H](C(=O)N2CCC[C@H]2C(=O)N[C@@H](CCCN=C(N)N)C(=O)NCC(N)=O)NC(=O)[C@H](CC(N)=O)NC1=O
- ED ratio [1]: 12
- Selectivity [2]: 92
- Kb [3]: 12.6 nM
- Effective dose [11]: 2.3 nM/kg
- Selectivity [4]: 31
- Effective dose [5]: 220 nM/kg
- Kb [6]: 3240 nM
- ED ratio [7]: 96
- Kb [8]: 33.1 nM
- Kb [9]: 129 nM
- Kb [10]: 389 nM
- Effective dose [12]: 27 nM/kg

SMILES: CC(C)C[C@H]1NC(=O)CC2(CCCCC2)SSC[C@@H](C(=O)N2CCC[C@H]2C(=O)N[C@@H](CCCN=C(N)N)C(=O)NCC(N)=O)NC(=O)[C@H](CC(N)=O)NC(=O)[C@H](C(C)C)NC(=O)[C@H](Cc2ccccc2)NC1=O
- ED ratio [1]: 22
- Selectivity [2]: 170
- Kb [3]: 47.9 nM
- Effective dose [11]: 1.2 nM/kg
- Selectivity [4]: 16
- Effective dose [5]: 61 nM/kg
- Kb [6]: 891 nM
- ED ratio [7]: 51
- Kb [8]: 16.2 nM
- Kb [9]: 41.7 nM
- Kb [10]: 355 nM
- Effective dose [12]: 26 nM/kg

SMILES: CC(C)[C@@H]1NC(=O)[C@H](Cc2ccccc2)NC(=O)[C@H](Cc2ccc(O)cc2)NC(=O)CC2(CCCCC2)SSC[C@@H](C(=O)N2CCC[C@H]2C(=O)N[C@@H](CCCN=C(N)N)C(=O)NCC(N)=O)NC(=O)[C@H](CC(N)=O)NC1=O
- Kb [3]: 45.7 nM
- Effective dose [5]: 26 nM/kg
- Kb [6]: 339 nM
- Kb [9]: 49 nM
- Kb [10]: 10.7 nM

SMILES: CC(C)[C@@H]1NC(=O)[C@H](Cc2ccccc2)NC(=O)CNC(=O)CC2(CCCCC2)SSC[C@@H](C(=O)N2CCC[C@H]2C(=O)N[C@@H](CCCN=C(N)N)C(=O)NCC(N)=O)NC(=O)[C@H](CC(N)=O)NC1=O (GFVNCPRG-NH2; linker N-5 via X1)
- Kb [3]: 2880 nM
- Kb [9]: > 20000 nM
